Reference: ChEMBL document CHEMBL1156916, “New fluorinated 1,2,4-benzothiadiazine 1,1-dioxides: discovery of an orally active cognitive enhancer acting through potentiation of the 2-amino-3-(3-hydroxy-5-methylisoxazol-4-yl)propionic acid receptors” (J Med Chem, 2010)
Active and inactive are the calls of the source. The rule behind the calls is not given here.

Key:
[1] = test system: Mus musculus; experiment: Toxicity in mouse at 10 to 30 mg/kg, ip by Irwin's test; assay type: organism-based; design: dose 10-30 mg/kg, route intraperitoneal; settings: in vivo
[2] = test system: Oocyte; experiment: Induction of amplitude current in Xenopus laevis oocytes assessed as 2 fold increase in AMPA-induced current by voltage clamp method; assay type: functional
Outline: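 Xenopus oocytes injected with poly(A+) mRNA from cortex of 15-day-old male Wistar rats, expressed 3 days at 18 °C. Two-electrode voltage clamp at -60 mV; 10 μM (S)-AMPA applied 30 s every 5 min. Compound given at increasing concentrations 45 s before, during and after AMPA; peak current compared with the same oocyte's control. EC2X is the 2-fold increase; n ≥ 3, mean ± SEM.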

[3] = test system: Liver microsomes; experiment: Metabolic stability in rat liver microsomes assessed as metabolite degradation after 30 mins at 37 degC by HPLC; assay type: ADME, Microsome; settings: 0.5 h
Outline: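 Phenobarbital-induced rat liver microsomes at 1 mg/mL protein with 200 μM substrate (methanol <1%), 37 °C, NADPH-generating system in pH 7.4 phosphate buffer. Incubated 30 min; T0 samples quenched with organic solvent. Metabolites resolved by RP-HPLC with ESI-MS/MS and identified against synthetic standards.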

[4] = test system: Mus musculus; experiment: Toxicity in mouse assessed as hypothermia at 30 mg/kg, po after 1.5 hrs; settings: in vivo
[5] = test system: Rattus norvegicus; experiment: Increase in memory in po dosed Wistar rat by object recognition test; assay type: functional, organism-based
Outline: (§1)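 Male Wistar rats (220-330 g), three sessions: 2 min habituation, acquisition with two identical objects, then 3 min recognition with one object replaced by a novel one. Oral compound or vehicle given 1 h before each session. Discrimination index is novel minus familiar exploration time; n = 9-10 per dose; ANOVA plus Dunnett.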

[6] = test system: Hippocampus; experiment: Increase in AMPA-mediated postsynaptic response recorded in rat hippocampus CA1 region assessed as increase in excitatory postsynaptic field potential half width at 50 uM; assay type: functional
Outline: (§2)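 Rat hippocampal slices, Schaffer collateral stimulation with EPSfPs recorded in CA1; perfusion medium contains 1.2 mM Mg2+. Compound bath-applied for 10 min at successively increasing concentrations, with washout to recovery. Amplitude, area and half-width averaged over five pulses and normalized to five pre-drug responses (100%). Compared with vehicle by two-way ANOVA plus Dunnett.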

[7] = test system: Rattus norvegicus; experiment: Increase in long term potentiation-evoked EPSfP amplitude in dentate gyrus of anesthetized Wistar rat hippocampus at 3 mg/kg, ip measured for 3 hrs; assay type: functional, organism-based; design: dose 3 mg/kg
Outline: (§3)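 Male Wistar rats (300-400 g) anaesthetized with chloral hydrate 400 mg/kg ip; body temperature held at 36.6-37 °C. Perforant path stimulated, dentate gyrus recorded. After a 60 min baseline, compound or vehicle given ip; tetanus 60 min later (four 400 Hz bursts). Recorded for 3 h; EPSfP amplitude normalized to baseline; two-way ANOVA plus Dunnett.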

[8] = test system: Hippocampus; experiment: Increase in AMPA-mediated postsynaptic response recorded in rat hippocampus CA1 region assessed as increase in excitatory postsynaptic field potential amplituted at 50 uM; assay type: functional; outline: as §2
[9] = test system: Hippocampus; experiment: Increase in AMPA-mediated postsynaptic response recorded in rat hippocampus CA1 region assessed as increase in excitatory postsynaptic field potential area; assay type: functional, tissue-based; outline: as §2
[10] = test system: Rattus norvegicus; experiment: Increase in duration of long term potentiation in dentate gyrus of anesthetized Wistar rat hippocampus at 10 mg/kg, ip measured for 3 hrs; assay type: functional, organism-based; design: dose 10 mg/kg; outline: as §3
[11] = test system: Rattus norvegicus; experiment: Increase in memory in Wistar rat at 0.03 to 1 mg/kg, po treated 60 mins before test session by object recognition test; assay type: functional, organism-based; outline: as §1
[12] = test system: Hippocampus; experiment: Increase in AMPA-mediated postsynaptic response recorded in rat hippocampus CA1 region assessed as increase in excitatory postsynaptic field potential area at 50 uM; assay type: functional; outline: as §2
[13] = test system: Mus musculus; experiment: Toxicity in mouse at 30 mg/kg, ip; settings: in vivo
[14] = Dissociation constant, pKa of the compound; assay type: physicochemical

In the case of `O=S1(=O)N=CN(CCF)c2ccc(Cl)cc21`, the Activity [1] is reported as “Non-toxic”.
For `O=S1(=O)N[C@H]2CCCN2c2ccccc21`, the EC [2] was 25 µM.
`CCN1CNS(=O)(=O)c2cc(OC)ccc21` showed an EC [2] of 68 µM.
For `O=S1(=O)NCN(CCF)c2ccc(Cl)cc21`, the Stability [3] was “Unstable”, the Activity [4] was “Toxic” and the Activity [5] was “Active”. The Activity [6] was 47%, the Activity [7] was “Active” and the Activity [8] was 23%. The Activity [9] was “Dose-dependent effect”, the Activity [10] was “Active” and the Activity [11] was “Active”. For the same compound, the Activity [12] was 66%, the EC [2] was 6.7 µM and the Activity [13] was “Non-toxic”. The pKa [14] was 9.35.
Compound `O=S1(=O)NCN(CCO)c2ccc(Cl)cc21` has an EC [2] of 54 µM.
`O=S1(=O)NCN(CCF)c2ccc(F)cc21` showed an EC [2] of 3.6 µM.
With `CCN1CNS(=O)(=O)c2cc(C(F)(F)F)ccc21` the EC [2] was >300 µM.
Work on `NS(=O)(=O)c1cc2c(cc1Cl)NC(C1CC3C=CC1C3)NS2(=O)=O` (stereo unspecified) [CYCLOTHIAZIDE] yielded an EC [2] of 1.7 µM.
With `CCN1CNS(=O)(=O)c2cc(C)ccc21` the EC [2] was 25 µM.
With `O=S1(=O)N=CNc2ccc(Cl)cc21` the Activity [1] was “Non-toxic”.
Compound `CCN1CNS(=O)(=O)c2cc(Br)ccc21` has an EC [2] of 29 µM.
In the case of `O=S1(=O)NCN(CC(F)(F)F)c2ccc(Cl)cc21`, the Activity [5] is reported as “inactive”, the EC [2] is reported as 19 µM and the Activity [13] is reported as “Non-toxic”. It also gave a pKa [14] of 9.01.
In the case of `COc1ccc2c(c1)S(=O)(=O)NCN2CCF`, the EC [2] is reported as 71 µM.
`O=S1(=O)NCN(CCF)c2ccc(Br)cc21` gave an EC [2] of 17 µM.
With `O=S1(=O)NCN(CCF)c2ccc(C(F)(F)F)cc21` the EC [2] was >300 µM.
In the case of `O=S1(=O)NCN(CCF)c2ccc(I)cc21`, the EC [2] is reported as 120 µM.
Compound `O=[N+]([O-])c1ccc2c(c1)S(=O)(=O)NCN2CC(F)(F)F` has an EC [2] of 55 µM.
In the case of `CCN1CNS(=O)(=O)c2cc(Cl)ccc21`, the Stability [3] is reported as “Unstable” and the pKa [14] is reported as 9.33.
For `CCN1CNS(=O)(=O)c2cc([N+](=O)[O-])ccc21`, the EC [2] was 16 µM.
With `CCN1CNS(=O)(=O)c2cc(I)ccc21` the EC [2] was 95 µM.
With `O=[N+]([O-])c1ccc2c(c1)S(=O)(=O)NCN2CCF` the EC [2] was 27 µM and the pKa [14] was 8.45.
Compound `CCN1CNS(=O)(=O)c2cc(Cl)cnc21` has an EC [2] of 28.3 µM.
For `Cc1ccc2c(c1)S(=O)(=O)NCN2CCF`, the EC [2] was 47.5 µM.
`O=S1(=O)NCN(CC(F)F)c2ccc(Cl)cc21` gave an EC [2] of 13.5 µM.
